Measured values from ChEMBL document CHEMBL3352013, “The design and synthesis of potent and selective inhibitors of Trypanosoma brucei glycogen synthase kinase 3 for the treatment of human african trypanosomiasis” (J Med Chem, 2014).

Key:
[1] = target: Insulin-like growth factor 1 receptor (Homo sapiens) (UniProt P08069); assay: Inhibition of IGF-1R (unknown origin) assessed as residual enzyme activity at 10 uM
[2] = target: Mitogen-activated protein kinase 9 (Homo sapiens) (UniProt P45984); assay: Inhibition of JNK2 (unknown origin) assessed as residual enzyme activity at 10 uM
[3] = target: Cyclin-dependent kinase 2 (Homo sapiens) (UniProt P24941); assay: Inhibition of CDK2 (unknown origin) assessed as residual enzyme activity at 10 uM
[4] = target: MAP kinase-activated protein kinase 2 (Homo sapiens) (UniProt P49137); assay: Inhibition of MAPKAP-K2 (unknown origin) assessed as residual enzyme activity at 10 uM
[5] = target: Serine/threonine-protein kinase pim-3 (Homo sapiens) (UniProt Q86V86); assay: Inhibition of PIM3 (unknown origin) assessed as residual enzyme activity at 10 uM
[6] = target: T1, Dual specificity tyrosine-phosphorylation-regulated kinase 2 (Homo sapiens) (UniProt Q92630); assay: Inhibition of DYRK2 (unknown origin) assessed as residual enzyme activity at 10 uM
T1 sequence (whole entry): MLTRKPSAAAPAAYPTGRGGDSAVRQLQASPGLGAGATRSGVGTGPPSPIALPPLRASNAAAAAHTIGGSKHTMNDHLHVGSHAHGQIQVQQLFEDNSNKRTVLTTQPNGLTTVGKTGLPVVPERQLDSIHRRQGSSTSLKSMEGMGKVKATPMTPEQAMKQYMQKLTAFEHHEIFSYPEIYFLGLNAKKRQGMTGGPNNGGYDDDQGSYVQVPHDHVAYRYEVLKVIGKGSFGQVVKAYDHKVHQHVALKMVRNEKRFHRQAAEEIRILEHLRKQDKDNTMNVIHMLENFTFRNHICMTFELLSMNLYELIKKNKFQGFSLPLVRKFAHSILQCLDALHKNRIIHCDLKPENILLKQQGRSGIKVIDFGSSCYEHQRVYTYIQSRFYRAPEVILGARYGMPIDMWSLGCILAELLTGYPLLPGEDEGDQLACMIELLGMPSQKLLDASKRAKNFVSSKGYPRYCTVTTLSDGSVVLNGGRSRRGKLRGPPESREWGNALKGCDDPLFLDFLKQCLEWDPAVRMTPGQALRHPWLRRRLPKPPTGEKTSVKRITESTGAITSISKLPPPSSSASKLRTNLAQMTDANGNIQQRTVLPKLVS

[7] = target: T2, Dual specificity tyrosine-phosphorylation-regulated kinase 3 (Homo sapiens) (UniProt O43781); assay: Inhibition of DYRK3 (unknown origin) assessed as residual enzyme activity at 10 uM
T2 sequence (whole entry): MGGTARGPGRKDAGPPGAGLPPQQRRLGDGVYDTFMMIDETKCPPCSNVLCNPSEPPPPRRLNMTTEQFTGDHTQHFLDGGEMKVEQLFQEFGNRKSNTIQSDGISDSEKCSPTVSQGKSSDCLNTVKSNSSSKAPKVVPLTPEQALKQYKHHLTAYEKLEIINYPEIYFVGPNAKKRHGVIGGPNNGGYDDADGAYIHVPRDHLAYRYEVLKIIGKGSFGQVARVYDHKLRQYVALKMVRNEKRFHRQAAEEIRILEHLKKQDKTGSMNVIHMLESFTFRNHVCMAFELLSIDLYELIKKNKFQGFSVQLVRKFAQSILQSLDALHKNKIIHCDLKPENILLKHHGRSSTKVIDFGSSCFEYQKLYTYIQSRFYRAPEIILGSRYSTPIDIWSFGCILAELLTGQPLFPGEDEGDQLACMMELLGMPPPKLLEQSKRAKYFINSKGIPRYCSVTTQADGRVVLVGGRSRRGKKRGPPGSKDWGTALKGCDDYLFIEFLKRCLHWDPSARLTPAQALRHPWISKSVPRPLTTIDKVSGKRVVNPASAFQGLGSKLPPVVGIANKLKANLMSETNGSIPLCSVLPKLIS

[8] = target: Glycogen synthase kinase-3 (Homo sapiens, UniProt P49840+P49841); assay: Inhibition of human GSK3 using biotinylated GSP2 substrate by flashplate assay; type: protein assay
CDK2/Cyclin A2 = CDK2/Cyclin A2 (Homo sapiens, UniProt P24941); assay: Inhibition of human CDK2/cyclin A using Biotin-C6-PKTPKKAKKL substrate; type: protein-complex assay
[9] = target: T3, Mitogen-activated protein kinase 15 (Homo sapiens) (UniProt Q8TD08); assay: Inhibition of ERK8 (unknown origin) assessed as residual enzyme activity at 10 uM
T3 sequence (whole entry): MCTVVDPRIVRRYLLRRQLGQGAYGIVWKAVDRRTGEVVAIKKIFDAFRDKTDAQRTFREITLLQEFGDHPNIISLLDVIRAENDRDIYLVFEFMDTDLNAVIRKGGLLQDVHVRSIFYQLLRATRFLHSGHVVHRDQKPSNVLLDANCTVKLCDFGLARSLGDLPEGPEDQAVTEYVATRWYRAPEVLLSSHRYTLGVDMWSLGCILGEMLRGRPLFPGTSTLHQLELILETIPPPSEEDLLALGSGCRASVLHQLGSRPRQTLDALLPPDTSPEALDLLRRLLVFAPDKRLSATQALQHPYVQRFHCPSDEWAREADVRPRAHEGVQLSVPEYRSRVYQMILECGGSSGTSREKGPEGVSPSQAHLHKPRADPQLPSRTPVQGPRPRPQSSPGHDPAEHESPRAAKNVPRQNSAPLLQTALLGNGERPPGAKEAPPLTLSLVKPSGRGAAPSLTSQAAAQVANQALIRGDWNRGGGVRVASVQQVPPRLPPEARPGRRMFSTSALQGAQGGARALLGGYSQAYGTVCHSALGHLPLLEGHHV

[10] = target: Dual specificity tyrosine-phosphorylation-regulated kinase 1A (Homo sapiens) (UniProt Q13627); assay: Inhibition of DYRK1A (unknown origin) assessed as residual enzyme activity at 10 uM
[11] = Inhibition of Trypanosoma brucei GSK3 using biotinylated GSP2 substrate by flashplate assay
Procedure, shortened: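 Radiometric Flashplate assay: 2.5 nM TbGSK3 short, 1 μM biotinylated GSP2, 1 μM ATP plus [γ-33P]-ATP. 10-point titration 30 μM to 0.3 nM final, 1% DMSO. IC50 averaged over two or more experiments; standard GW8510 used for reproducibility (MSR).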

[12] = system: Trypanosoma brucei brucei; assay: Trypanocidal activity against bloodstream stage of Trypanosoma brucei brucei assessed as inhibition of proliferation after 72 hrs; type: functional, organism-based
Procedure, shortened: (§1)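 Resazurin viability assay: 2 × 10³ cells/well (MRC5 in MEM + 10% FBS; bloodstream-form T. b. brucei in appropriate medium), compounds 50 μM to 0.5 nM, 37 °C, 5% CO₂ for 69 h, then resazurin 50 μM final for further 4 h; fluorescence read. Concentration giving 50% growth inhibition over 72 h; average of two or more experiments.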

[13] = target: Dual specificity mitogen-activated protein kinase kinase 1 (Homo sapiens) (UniProt Q02750); assay: Inhibition of MKK1 (unknown origin) assessed as residual enzyme activity at 10 uM
[14] = target: Glycogen synthase kinase-3 beta (Homo sapiens) (UniProt P49841); assay: Inhibition of GSK3b (unknown origin) assessed as residual enzyme activity at 10 uM
[15] = target: Mitogen-activated protein kinase 1 (Homo sapiens) (UniProt P28482); assay: Inhibition of ERK2 (unknown origin) assessed as residual enzyme activity at 10 uM
[16] = target: Maternal embryonic leucine zipper kinase (Homo sapiens) (UniProt Q14680); assay: Inhibition of MELK (unknown origin) assessed as residual enzyme activity at 10 uM
[17] = target: Homeodomain-interacting protein kinase 2 (Homo sapiens) (UniProt Q9H2X6); assay: Inhibition of HIPK2 (unknown origin) assessed as residual enzyme activity at 10 uM
[18] = target: Serine/threonine-protein kinase pim-1 (Homo sapiens) (UniProt P11309); assay: Inhibition of PIM1 (unknown origin) assessed as residual enzyme activity at 10 uM
[19] = target: Mitogen-activated protein kinase 8 (Homo sapiens) (UniProt P45983); assay: Inhibition of JNK1 (unknown origin) assessed as residual enzyme activity at 10 uM
MRC5 = assay: Cytotoxicity against human MRC5 cells assessed as growth inhibition after 72 hrs; type: cell-based; conditions: MRC5, 72 h; procedure, shortened: as §1
[20] = Selectivity ratio, ratio of IC50 for human CDK2/cyclin A to IC50 for Trypanosoma brucei GSK3
[21] = Selectivity ratio, ratio of IC50 for human GSK3 to IC50 Trypanosoma brucei GSK3

Insulin-like growth factor 1 receptor (Homo sapiens), sequence (P08069 31-736 limits assumed): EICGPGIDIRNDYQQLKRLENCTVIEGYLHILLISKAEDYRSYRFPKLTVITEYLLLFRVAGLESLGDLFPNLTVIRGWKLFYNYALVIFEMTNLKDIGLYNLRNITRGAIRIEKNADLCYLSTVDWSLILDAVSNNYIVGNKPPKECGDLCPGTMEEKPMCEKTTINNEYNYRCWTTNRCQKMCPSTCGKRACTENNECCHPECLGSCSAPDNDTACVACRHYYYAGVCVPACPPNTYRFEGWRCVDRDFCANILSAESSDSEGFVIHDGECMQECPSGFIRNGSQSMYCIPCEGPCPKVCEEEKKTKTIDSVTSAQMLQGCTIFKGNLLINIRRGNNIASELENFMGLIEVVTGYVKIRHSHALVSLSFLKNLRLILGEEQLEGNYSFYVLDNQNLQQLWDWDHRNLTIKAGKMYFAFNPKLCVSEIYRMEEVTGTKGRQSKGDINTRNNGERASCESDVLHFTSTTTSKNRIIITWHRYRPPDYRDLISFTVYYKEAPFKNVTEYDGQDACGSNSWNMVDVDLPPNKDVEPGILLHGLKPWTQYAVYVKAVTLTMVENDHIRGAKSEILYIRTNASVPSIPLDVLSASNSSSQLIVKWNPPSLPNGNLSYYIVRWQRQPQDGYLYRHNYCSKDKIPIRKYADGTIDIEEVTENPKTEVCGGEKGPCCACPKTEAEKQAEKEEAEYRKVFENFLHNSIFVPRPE
Insulin-like growth factor 1 receptor (Homo sapiens), sequence (P08069 741-1367 limits assumed): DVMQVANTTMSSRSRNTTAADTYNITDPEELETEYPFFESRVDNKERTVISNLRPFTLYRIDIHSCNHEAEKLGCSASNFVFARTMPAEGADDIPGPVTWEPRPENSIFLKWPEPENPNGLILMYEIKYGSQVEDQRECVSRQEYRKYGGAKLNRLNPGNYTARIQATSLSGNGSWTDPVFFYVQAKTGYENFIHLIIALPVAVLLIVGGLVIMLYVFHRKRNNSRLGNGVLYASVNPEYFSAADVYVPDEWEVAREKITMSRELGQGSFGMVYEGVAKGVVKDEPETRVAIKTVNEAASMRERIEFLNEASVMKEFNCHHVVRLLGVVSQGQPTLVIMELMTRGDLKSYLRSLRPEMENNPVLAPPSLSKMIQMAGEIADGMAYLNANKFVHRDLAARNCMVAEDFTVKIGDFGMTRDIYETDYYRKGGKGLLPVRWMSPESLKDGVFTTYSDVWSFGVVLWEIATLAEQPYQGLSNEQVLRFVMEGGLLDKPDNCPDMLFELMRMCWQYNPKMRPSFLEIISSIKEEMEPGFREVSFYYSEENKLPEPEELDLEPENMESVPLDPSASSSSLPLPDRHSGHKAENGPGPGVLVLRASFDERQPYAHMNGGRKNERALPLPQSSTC
Homeodomain-interacting protein kinase 2 (Homo sapiens), sequence (Q9H2X6 whole entry, looked up): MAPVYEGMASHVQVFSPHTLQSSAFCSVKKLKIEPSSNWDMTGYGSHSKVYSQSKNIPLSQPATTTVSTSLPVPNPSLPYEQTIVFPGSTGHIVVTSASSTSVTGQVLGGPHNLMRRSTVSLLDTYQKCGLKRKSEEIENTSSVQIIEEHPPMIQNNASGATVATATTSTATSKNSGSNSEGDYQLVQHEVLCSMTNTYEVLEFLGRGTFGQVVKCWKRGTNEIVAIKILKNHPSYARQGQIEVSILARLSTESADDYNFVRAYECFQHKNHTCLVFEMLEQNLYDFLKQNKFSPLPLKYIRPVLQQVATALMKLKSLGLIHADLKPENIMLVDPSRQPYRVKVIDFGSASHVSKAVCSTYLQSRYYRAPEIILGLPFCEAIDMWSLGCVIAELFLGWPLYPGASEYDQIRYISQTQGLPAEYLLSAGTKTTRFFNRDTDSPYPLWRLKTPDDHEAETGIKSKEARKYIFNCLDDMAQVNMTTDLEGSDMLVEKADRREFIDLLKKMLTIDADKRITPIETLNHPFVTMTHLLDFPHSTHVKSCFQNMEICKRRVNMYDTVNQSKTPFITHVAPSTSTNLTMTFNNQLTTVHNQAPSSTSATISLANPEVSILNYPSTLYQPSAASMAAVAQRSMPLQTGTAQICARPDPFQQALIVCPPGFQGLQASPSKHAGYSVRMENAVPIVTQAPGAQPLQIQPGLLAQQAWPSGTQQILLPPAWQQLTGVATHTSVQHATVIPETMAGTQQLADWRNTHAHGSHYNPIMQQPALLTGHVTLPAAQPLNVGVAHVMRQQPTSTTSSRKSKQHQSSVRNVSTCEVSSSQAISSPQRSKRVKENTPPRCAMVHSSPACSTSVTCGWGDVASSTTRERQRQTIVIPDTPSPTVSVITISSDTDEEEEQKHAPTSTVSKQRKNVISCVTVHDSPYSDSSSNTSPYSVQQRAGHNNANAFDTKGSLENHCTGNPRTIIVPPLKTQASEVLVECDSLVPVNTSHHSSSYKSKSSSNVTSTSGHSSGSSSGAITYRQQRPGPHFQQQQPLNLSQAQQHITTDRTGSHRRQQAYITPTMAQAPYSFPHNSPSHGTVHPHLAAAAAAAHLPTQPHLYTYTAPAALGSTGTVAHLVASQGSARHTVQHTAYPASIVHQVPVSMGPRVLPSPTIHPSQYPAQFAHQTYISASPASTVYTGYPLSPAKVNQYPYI
Dual specificity mitogen-activated protein kinase kinase 1 (Homo sapiens), sequence (Q02750 whole entry): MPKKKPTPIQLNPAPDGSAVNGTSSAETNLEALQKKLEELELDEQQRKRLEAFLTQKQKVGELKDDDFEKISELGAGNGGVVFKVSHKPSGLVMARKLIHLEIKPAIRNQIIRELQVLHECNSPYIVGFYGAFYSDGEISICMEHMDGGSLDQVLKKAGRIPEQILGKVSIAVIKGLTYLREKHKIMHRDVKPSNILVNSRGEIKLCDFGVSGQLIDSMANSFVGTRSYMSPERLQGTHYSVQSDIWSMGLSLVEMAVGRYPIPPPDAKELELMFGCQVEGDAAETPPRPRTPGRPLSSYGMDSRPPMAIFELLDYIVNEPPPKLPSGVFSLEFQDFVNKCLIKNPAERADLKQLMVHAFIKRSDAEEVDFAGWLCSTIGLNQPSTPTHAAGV
Mitogen-activated protein kinase 8 (Homo sapiens), sequence (P45983 whole entry): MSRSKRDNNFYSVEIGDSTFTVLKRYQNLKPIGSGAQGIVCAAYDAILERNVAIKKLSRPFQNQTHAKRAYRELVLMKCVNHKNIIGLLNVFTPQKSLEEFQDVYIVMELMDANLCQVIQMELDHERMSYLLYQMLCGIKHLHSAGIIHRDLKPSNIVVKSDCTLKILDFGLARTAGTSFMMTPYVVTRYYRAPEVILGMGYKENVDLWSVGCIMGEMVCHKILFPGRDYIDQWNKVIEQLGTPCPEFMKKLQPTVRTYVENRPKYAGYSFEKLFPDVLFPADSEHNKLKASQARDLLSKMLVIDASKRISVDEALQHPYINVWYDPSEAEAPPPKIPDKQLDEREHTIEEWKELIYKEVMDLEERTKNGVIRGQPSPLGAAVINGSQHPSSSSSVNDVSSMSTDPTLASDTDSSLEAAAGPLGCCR
Maternal embryonic leucine zipper kinase (Homo sapiens), sequence (Q14680 whole entry, looked up): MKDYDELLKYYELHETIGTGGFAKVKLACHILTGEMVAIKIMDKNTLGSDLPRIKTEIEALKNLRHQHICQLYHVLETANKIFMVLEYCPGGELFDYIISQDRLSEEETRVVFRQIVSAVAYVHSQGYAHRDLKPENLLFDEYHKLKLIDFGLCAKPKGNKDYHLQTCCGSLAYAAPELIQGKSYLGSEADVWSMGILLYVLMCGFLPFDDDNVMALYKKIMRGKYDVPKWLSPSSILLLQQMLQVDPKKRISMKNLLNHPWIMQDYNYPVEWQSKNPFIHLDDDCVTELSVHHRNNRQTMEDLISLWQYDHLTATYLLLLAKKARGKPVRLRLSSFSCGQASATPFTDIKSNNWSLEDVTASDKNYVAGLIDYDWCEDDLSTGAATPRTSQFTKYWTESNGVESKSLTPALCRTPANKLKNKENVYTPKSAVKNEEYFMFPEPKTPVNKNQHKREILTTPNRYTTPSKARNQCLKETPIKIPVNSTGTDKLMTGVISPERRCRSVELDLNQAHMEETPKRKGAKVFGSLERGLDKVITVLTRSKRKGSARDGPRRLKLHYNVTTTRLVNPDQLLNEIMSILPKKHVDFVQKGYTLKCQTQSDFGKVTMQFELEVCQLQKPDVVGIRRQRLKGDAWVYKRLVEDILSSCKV
Mitogen-activated protein kinase 1 (Homo sapiens), sequence (P28482 whole entry): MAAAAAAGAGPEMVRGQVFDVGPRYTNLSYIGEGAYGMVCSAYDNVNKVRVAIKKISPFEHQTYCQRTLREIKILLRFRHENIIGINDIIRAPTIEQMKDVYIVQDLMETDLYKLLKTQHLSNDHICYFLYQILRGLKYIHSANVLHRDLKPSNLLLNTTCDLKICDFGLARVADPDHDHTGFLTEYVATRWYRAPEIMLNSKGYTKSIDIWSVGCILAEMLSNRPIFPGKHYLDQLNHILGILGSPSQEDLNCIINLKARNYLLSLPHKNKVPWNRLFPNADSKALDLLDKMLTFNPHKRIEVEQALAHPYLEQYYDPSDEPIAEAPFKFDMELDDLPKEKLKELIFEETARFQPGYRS
Mitogen-activated protein kinase 9 (Homo sapiens), sequence (P45984 whole entry, looked up): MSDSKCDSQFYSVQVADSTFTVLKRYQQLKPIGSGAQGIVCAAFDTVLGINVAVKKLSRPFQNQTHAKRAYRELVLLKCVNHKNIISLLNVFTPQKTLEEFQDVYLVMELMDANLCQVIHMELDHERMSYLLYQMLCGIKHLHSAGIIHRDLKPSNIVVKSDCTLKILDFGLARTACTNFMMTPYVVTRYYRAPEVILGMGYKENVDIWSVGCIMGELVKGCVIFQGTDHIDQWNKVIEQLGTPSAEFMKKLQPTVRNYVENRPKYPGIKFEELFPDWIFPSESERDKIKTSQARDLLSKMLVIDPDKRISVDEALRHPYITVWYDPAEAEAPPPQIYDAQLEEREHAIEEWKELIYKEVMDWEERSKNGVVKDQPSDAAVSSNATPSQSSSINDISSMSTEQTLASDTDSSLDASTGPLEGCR

IC50 [8]	IC50 (CDK2/Cyclin A2)	Ratio IC50 [20]	Ratio IC50 [21]	SMILES	IC50 [11]	EC50 [12]	EC50 (MRC5)	also measured
< 5 nM	38 nM	–	–	CO[C@H]1CC[C@H](NC(=O)c2n[nH]cc2NC(=O)c2ccccc2)CC1	24 nM	1300 nM	800 nM	Activity [1]: 96%; Activity [2]: 51%; Activity [3]: 1%; Activity [4]: 92%; Activity [5]: 19%; Activity [6]: 3%; Activity [7]: 24%; Activity [9]: 14%; Activity [10]: 6%; Activity [13]: 54%; Activity [14]: 33%; Activity [15]: 18%; Activity [16]: 32%; Activity [17]: 14%; Activity [18]: 46%; Activity [19]: 31%
90 nM	3100 nM	1000	30	COc1cc(OC)c(C(=O)Nc2c[nH]nc2C(=O)N[C@H]2CC[C@H](OC)CC2)c(OC)c1	3 nM	5900 nM	> 50000 nM	–
50 nM	1200 nM	1200	50	COc1cccc(OC)c1C(=O)Nc1c[nH]nc1C(=O)NC1CCCCC1	1 nM	4100 nM	35000 nM	–
20 nM	2000 nM	2000	20	COc1cccc(OC)c1C(=O)Nc1c[nH]nc1C(=O)NC1CCCCCC1	1 nM	4500 nM	42000 nM	–
70 nM	4300 nM	720	12	COc1cccc(OC)c1C(=O)Nc1c[nH]nc1C(=O)Nc1ccccc1	6 nM	11500 nM	> 50000 nM	–
630 nM	> 10000 nM	> 190	12	COc1cccc(OC)c1C(=O)Nc1c[nH]nc1C(=O)NCCN1CCOCC1	54 nM	> 50000 nM	> 50000 nM	–
80 nM	> 10000 nM	> 1300	10	COc1cccc(OC)c1C(=O)Nc1c[nH]nc1C(=O)NC1CCN(Cc2ccccc2)C1 (stereo not drawn)	8 nM	8900 nM	38000 nM	–
300 nM	> 10000 nM	> 290	8.8	COCCNC(=O)c1n[nH]cc1NC(=O)c1c(OC)cccc1OC	34 nM	43000 nM	> 50000 nM	–
120 nM	1300 nM	330	30	COc1cccc(OC)c1C(=O)Nc1c[nH]nc1C(=O)Nc1ccncc1	4 nM	8200 nM	> 50000 nM	–
8 nM	1000 nM	2	0.16	CO[C@H]1CC[C@H](NC(=O)c2n[nH]cc2NC(=O)C2CCC(F)(F)CC2)CC1	500 nM	16000 nM	> 50000 nM	–
210 nM	850 nM	1.7	0.42	COc1ccccc1CC(=O)Nc1c[nH]nc1C(=O)N[C@H]1CC[C@H](OC)CC1	500 nM	22000 nM	40000 nM	–
870 nM	> 10000 nM	> 71	6.2	COc1cccc(OC)c1C(=O)Nc1c[nH]nc1C(=O)NCc1ncccc1C	140 nM	> 50000 nM	> 50000 nM	–
140 nM	4700 nM	780	23	COc1cccc(OC)c1C(=O)Nc1c[nH]nc1C(=O)NC1CCN(C(=O)OC(C)(C)C)CC1	6 nM	12000 nM	> 50000 nM	–
200 nM	290 nM	1.3	0.87	CO[C@H]1CC[C@H](NC(=O)c2n[nH]cc2NC(=O)Cc2c(Cl)cccc2Cl)CC1	230 nM	7300 nM	3100 nM	–
20 nM	70 nM	1.3	0.38	CCc1ccccc1C(=O)Nc1c[nH]nc1C(=O)N[C@H]1CC[C@H](OC)CC1	53 nM	2800 nM	3400 nM	–
4500 nM	> 10000 nM	> 19	8.7	COC(=O)c1n[nH]cc1NC(=O)c1c(OC)cccc1OC	520 nM	> 50000 nM	> 50000 nM	–
70 nM	1600 nM	800	35	COc1cccc(OC)c1C(=O)Nc1c[nH]nc1C(=O)N[C@H]1CC[C@H](O)CC1	2 nM	6400 nM	34000 nM	–
